# From PubChem
# KCNQ1 pot: potentiators or activators of KCNQ1 channel, primary screen, cell-based, thallium flux, high-throughput; Potassium voltage-gated channel subfamily KQT member 1 (Homo sapiens), P51787; CHO-K1 KCNQ1, thallium flux FluxOR fluorescence; stronger effect = higher value; B-score at 10 µM; 310,000 tested, 0.35% active; AID 2648, 2010;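 active = fluorescence ratio B-score, a plate-corrected score, at least three library SD, with initial intensity B-score within 5 SD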
#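 assay system = KCNQ1-transfected CHO-K1 cells | medium = assay buffer with matched DMSO | probe or stimulus = depolarizing K+/Tl+ stimulus, K2SO4 and Tl2SO4 each 12.5 mM in 5x stock | dosing = single dose | incubation = dye 90 min, compound 20 min, room temperature | detection = kinetic FluxOR fluorescence, 10 s baseline plus 110 s post-stimulus | evaluation = ratio B score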
# KCNK9 inh: KCNK9 potassium channel inhibitors, primary screen, HEK293 cells, thallium flux. FluxOR thallium flux fluorescence; stronger effect = lower value. Potassium channel subfamily K member 9 (Homo sapiens), Q9NPC2. B-score at 10 µM. AID 488922, 2010. 310,000 tested, 1.2% active;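 active = ratio B-score over 3 SD below the library mean, with starting fluorescence within 5 SD of its mean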;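 note: negative B-score means less thallium flux so channel inhibition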
# KCNK3 block: human KCNK3 channel inhibitors, primary screen, CHO cells, FluxOR thallium flux, B-score; B-score at 10 µM; 340,000 tested, 0.84% active; AID 602410, 2012; Potassium channel subfamily K member 3 (Homo sapiens), O14649; FluxOR fluorescence; stronger effect = lower value;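 active = B-score under library mean minus 4 SD, starting fluorescence ratio at most library mean plus 5 SD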;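 note: more negative B-score means stronger inhibition of thallium flux through KCNK3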
# KCNQ1 inh: inhibitors of human KCNQ1 channel, primary screen, cell-based, thallium flux, high-throughput. CHO-K1 KCNQ1, FluxOR thallium flux fluorescence; stronger effect = higher value. B-score at 10 µM. 310,000 tested, 1.3% active. AID 2642, 2010;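 active = compounds whose thallium flux B-score, printed positive for inhibition, exceeds three library SD while starting fluorescence stays within three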;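 note: channel opened by potassium depolarization with thallium stimulus after 20 min compound exposure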
# hERG protect: hERG rescue from dofetilide block, primary screen, cell-based, CHO-hERG, FluxOR thallium flux, dofetilide IC70 | activation (rescue from dofetilide block), less the hit threshold, % at 10 µM | AID 1511, 2009 | 310,000 tested, 0.51% active | dofetilide IC70 present;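 active = activation above the mean of controls blocked by dofetilide plus 5 SD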;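 note: thallium influx through hERG after potassium depolarization seen as dye fluorescence rise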
# KCNK9 block conf: KCNK9 potassium channel inhibitors, confirmation, HEK293 cells, thallium flux, duplicate | 4,900 tested, 43% active | inhibition, % at 10 µM | FluxOR thallium flux fluorescence | shares compounds with KCNK9 inh;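 active = thallium signal inhibited by more than 5 SD of the compound-free buffer control wells, on both duplicate plates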;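 note: 0% = assay buffer control wells without compound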
# Kir2-1 spec: mouse Kir2.1 channel inhibition, confirmation, selectivity assay for KCNK9 modulator project, cell-based, HEK293, thallium flux | AID 492993, 2010 | shares compounds with KCNK9 inh | inhibition, % at 10 µM | 4,900 tested, 4% active | Kir2.1 cells, FluxOR thallium flux fluorescence;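 active = thallium signal drop more than 5 SD beyond the mean of the no-compound control wells, seen in both duplicate plates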;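 note: signal is fluorescence rise after thallium addition divided by baseline fluorescence; plate controls were assay buffer only for no effect and full block by chlorpromazine control for full effect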
# KCNK9 uninduced: thallium flux in non-induced HEK293 cells, confirmation, counter-screen for KCNK9 inhibitor project, cell-based, second counter screen, non-induced KCNK9-HEK293 | inhibition, % at 10 µM | 4,900 tested, 40% active | FluxOR thallium flux | shares compounds with KCNK9 inh;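 active = thallium signal drop beyond 5 SD of the untreated control mean, on both duplicate plates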;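 note: plate controls were buffer only IC0 wells for no effect and SID17386958 at its maximal inhibitory level for full effect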
# The depositor's hits bear a star; i = inactive; / = no result given. Hits are enriched below; roughly 3.1% of the tested compounds scored in any of these assays.
SMILES,KCNQ1 pot,KCNK9 inh,KCNK3 block,KCNQ1 inh,hERG protect,KCNK9 block conf,Kir2-1 spec,KCNK9 uninduced
COc1cccc(CN(C)C(=O)c2ccc(NS(=O)(=O)c3ccc4[nH]c(=O)[nH]c4c3)cc2)c1OC,i,i,i,i,-9,/,/,/
CC(=O)Nc1ccc(S(=O)(=O)N2CCC(NC(=O)C(Cc3ccc(C)cc3)NC(C)=O)CC2)cc1 (stereo not given),i,i,i,i,-8,/,/,/
O=S(=O)(c1ccc(F)cc1)N1CCN(CCc2ccccc2)CC1,i,i,i,i,-6,i,i,i
CCCCCCCOC1(c2ccccc2)OC(=O)c2ccccc21 (stereo not given),i,-16*,i,i,-16,70%*,i,48%*
CC(C)Oc1cccc(C(=O)C2CCCN(C(=O)c3ccccn3)C2)c1 (stereo not given),i,i,i,i,-7,/,/,/
CC1CN(c2oc(COc3ccc(Cl)cc3Cl)nc2C#N)CC(C)O1 (stereo not given),i,i,i,i,-1,i,i,i
CCCCNC(=O)c1onc(CSc2ccccc2)c1C(=O)O,i,i,i,i,-11,/,/,/
O=C(NN=Cc1cc(Br)c(O)c(Br)c1)c1ccccc1NS(=O)(=O)c1cccs1,/,/,i,/,/,/,/,/
COCCn1cnc2c(c1=O)c1nc3ccccc3nc1n2/N=C/c1cccc(OC)c1,i,-9.7*,i,i,-3,i,i,i
CN(C)S(=O)(=O)c1ccc(C(=O)Nc2nnc(-c3ccc4c(c3)CCCC4)o2)cc1,i,i,i,i,-18,i,i,i
CCCC(=O)Nc1ccc(C(=O)NNC(=S)NC(=O)c2cccs2)cc1,i,i,i,i,-10,/,/,/
O=C(/C=C/c1ccc(F)cc1)c1cc(Br)ccc1O,i,i,i,i,-7,/,/,/
CCN1CCN(C(=S)Nc2sc(C)c(-c3ccccc3)c2C(=O)OC)CC1,i,i,i,6*,-6,i,i,i
Cc1cccc(-n2c(Cc3ccccc3)nnc2SCc2ccc([N+](=O)[O-])cc2)c1,i,-14*,i,i,-9,i,i,41%*
Cc1ccc(OCCCCN(C)Cc2ccccc2)c(Br)c1,i,i,i,i,-14,i,80%*,i
Nc1c(S(=O)(=O)c2cccs2)c2nc3ccccc3nc2n1Cc1ccc2c(c1)OCO2,i,-12*,i,i,-3,32%*,i,40%*
O=C(Cc1cccs1)NNC(=O)C12CC3CC(CC(C3)C1)C2,i,i,i,i,-12,/,/,/
Cc1noc(C)c1COc1ccccc1C(=O)NCCc1ccccc1,/,/,i,/,/,/,/,/
O=c1[nH]cc(N=Cc2cc([N+](=O)[O-])ccc2O)c(=O)[nH]1,i,i,/,i,-14,/,/,/
Cc1ccc(C(=O)COC(=O)C2C3C=CC(C3)C2C(=O)OCC(=O)c2ccc(C)c(C)c2)cc1C (stereo not given),i,i,i,i,-10,i,i,i
Fc1cccc(-c2cc3nc4c(c(N5CCC6(CC5)OCCO6)n3n2)CCCC4)c1,i,-8.4*,i,i,-1,i,i,i
O=C1CC(N2CCC(c3nc4ccccc4o3)CC2)C(=O)N1c1cc(Cl)cc(Cl)c1 (stereo not given),i,-8.6*,i,8*,-6,43%*,i,i
